From ChEMBL document CHEMBL4020721 (Eur J Med Chem, 2017)

Tests used:
[1] = target: Tyrosine-protein kinase receptor UFO (Homo sapiens, UniProt P30530); test: Inhibition of Axl (unknown origin) using FAM-labeled peptide as substrate preincubated for 5 to 10 mins followed by substrate/ATP addition measured after 30 to 60 mins by mobility shift assay
Method in brief: (§1)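 Caliper mobility-shift assay with FAM-labeled peptide substrate. Buffer: 50 mM HEPES pH 7.5, 0.0015% Brij-35, 10 mM MgCl2, 2 mM DTT, with kinase-specific enzyme levels. […] Incubation was 30-60 min at 28°C, stopped with EDTA buffer. Read-out was % conversion.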

[2] = target: CYP2C19 (Homo sapiens, UniProt P33261); test: Reversible inhibition of CYP2C19 in human liver microsomes at 10 uM after 20 mins in presence of NADPH by LC-MS/MS analysis; format: ADME; conditions: liver microsomes
[3] = target: Vascular endothelial growth factor receptor 1 (Homo sapiens, UniProt P17948); test: Inhibition of FLT1 (unknown origin) using FAM-labeled peptide as substrate preincubated for 5 to 10 mins followed by substrate/ATP addition measured after 30 to 60 mins by mobility shift assay; method in brief: as §1
[4] = target: Insulin-like growth factor 1 receptor (Homo sapiens, UniProt P08069); test: Inhibition of IGF1R (unknown origin) using FAM-labeled peptide as substrate preincubated for 5 to 10 mins followed by substrate/ATP addition measured after 30 to 60 mins by mobility shift assay; method in brief: as §1
Insulin-like growth factor 1 receptor, sequence (P08069 31-736 limits assumed): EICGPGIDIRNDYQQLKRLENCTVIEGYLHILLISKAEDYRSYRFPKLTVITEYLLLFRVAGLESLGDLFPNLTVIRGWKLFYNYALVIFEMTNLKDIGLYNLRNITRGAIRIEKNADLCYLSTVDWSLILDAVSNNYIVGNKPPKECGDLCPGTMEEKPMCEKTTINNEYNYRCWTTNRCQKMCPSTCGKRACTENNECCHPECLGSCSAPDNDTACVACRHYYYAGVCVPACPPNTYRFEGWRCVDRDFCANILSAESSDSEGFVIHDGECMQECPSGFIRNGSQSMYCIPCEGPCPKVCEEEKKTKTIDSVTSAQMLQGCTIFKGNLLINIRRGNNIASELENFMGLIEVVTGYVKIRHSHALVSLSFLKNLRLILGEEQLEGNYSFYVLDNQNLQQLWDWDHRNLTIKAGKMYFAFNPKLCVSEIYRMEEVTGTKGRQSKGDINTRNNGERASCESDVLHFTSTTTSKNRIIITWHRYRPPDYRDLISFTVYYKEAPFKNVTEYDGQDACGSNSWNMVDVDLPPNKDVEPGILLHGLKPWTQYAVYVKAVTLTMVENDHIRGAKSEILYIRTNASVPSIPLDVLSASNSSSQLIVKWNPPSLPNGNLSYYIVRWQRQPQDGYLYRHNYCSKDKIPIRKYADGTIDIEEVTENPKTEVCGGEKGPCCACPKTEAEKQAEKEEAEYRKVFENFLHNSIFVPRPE
Insulin-like growth factor 1 receptor, sequence (P08069 741-1367 limits assumed): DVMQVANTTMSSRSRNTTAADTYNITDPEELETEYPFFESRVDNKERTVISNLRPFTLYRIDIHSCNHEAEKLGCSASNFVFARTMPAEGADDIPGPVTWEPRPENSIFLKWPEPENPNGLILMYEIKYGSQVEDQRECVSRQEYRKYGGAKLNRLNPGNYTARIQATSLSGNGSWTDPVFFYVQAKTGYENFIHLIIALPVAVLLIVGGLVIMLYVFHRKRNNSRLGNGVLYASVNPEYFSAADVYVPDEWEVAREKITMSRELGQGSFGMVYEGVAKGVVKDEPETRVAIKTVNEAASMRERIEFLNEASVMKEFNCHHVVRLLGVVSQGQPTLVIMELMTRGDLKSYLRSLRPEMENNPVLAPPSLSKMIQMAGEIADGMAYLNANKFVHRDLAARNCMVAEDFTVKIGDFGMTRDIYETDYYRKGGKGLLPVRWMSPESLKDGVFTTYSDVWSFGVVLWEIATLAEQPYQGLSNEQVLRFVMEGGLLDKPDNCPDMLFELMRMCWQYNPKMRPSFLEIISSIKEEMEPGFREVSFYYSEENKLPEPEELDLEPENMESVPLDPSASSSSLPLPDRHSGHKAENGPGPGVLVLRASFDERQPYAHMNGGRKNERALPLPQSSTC

[5] = tested on: NCI-H1993; test: Antitumor activity against human NCI-H1993 cells xenografted in BALB/c athymic nude mouse assessed as tumor growth inhibition at 1 mg/kg, po administered once daily for 3 weeks; format: functional; conditions: 504 h, read-out: TGI
Method in brief: (§2)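 BALB/c nude mice, 5-6 weeks old, kept under SPF conditions, received 7×10^6 NCI-H1993 cells s.c. in the right flank. At 150-250 mm³ they were sorted and randomized, n=7 per group, with vehicle controls. Dosing was oral, once daily for 3 weeks. […] Mean±SEM, Student's t-test.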

[6] = target: Ephrin type-B receptor 2 (Homo sapiens, UniProt P29323); test: Inhibition of EPHB2 (unknown origin) using FAM-labeled peptide as substrate preincubated for 5 to 10 mins followed by substrate/ATP addition measured after 30 to 60 mins by mobility shift assay; method in brief: as §1
Ephrin type-B receptor 2, sequence (P29323 whole entry): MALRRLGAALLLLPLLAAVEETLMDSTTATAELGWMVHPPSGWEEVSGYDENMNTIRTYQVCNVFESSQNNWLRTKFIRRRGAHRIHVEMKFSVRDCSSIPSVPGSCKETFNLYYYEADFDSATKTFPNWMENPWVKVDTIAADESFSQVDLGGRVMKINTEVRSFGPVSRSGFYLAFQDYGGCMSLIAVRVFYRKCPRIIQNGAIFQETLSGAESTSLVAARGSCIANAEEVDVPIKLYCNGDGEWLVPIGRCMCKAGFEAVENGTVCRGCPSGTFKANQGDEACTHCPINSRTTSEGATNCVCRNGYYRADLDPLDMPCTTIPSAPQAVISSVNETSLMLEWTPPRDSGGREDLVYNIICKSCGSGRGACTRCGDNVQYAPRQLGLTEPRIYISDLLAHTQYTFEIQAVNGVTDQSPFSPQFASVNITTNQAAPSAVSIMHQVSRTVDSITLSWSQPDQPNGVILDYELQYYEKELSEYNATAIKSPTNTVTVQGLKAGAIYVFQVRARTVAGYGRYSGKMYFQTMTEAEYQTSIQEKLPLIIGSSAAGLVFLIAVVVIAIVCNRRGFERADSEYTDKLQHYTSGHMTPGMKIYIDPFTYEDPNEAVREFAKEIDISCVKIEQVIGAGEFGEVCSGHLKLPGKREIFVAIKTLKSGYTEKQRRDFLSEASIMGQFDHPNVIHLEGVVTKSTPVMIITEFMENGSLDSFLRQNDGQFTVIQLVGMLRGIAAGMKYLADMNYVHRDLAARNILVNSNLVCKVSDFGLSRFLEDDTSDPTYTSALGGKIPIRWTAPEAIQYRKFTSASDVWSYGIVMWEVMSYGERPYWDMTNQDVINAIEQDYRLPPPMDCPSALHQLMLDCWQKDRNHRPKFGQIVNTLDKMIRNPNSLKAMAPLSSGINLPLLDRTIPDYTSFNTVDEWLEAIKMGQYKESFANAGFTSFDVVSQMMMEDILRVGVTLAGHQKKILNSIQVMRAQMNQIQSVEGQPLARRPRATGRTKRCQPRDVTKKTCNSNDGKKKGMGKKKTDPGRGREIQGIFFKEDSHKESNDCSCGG

[7] = Volume of distribution at steady state in Sprague-Dawley rat plasma at 1 mg/kg, iv by UPLC-MS/MS analysis; format: ADME, organism-based; conditions: read-out: Vdss
Method in brief: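 Male Sprague-Dawley rats (180-220 g), fasted overnight with water available, dosed iv (n=2). Blood on heparin collected from 0 to 1440 min. Plasma obtained by centrifugation and stored at -20°C. Proteins precipitated with acetonitrile containing internal standard, then UPLC-MS/MS. Vss taken from the iv data.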

[8] = tested on: NCI-H1993; test: Antitumor activity against human NCI-H1993 cells xenografted in BALB/c athymic nude mouse assessed as tumor growth inhibition at 0.1 mg/kg, po administered once daily for 3 weeks; format: functional; conditions: 504 h, read-out: TGI; method in brief: as §2
[9] = target: Epidermal growth factor receptor (Homo sapiens, UniProt P00533); test: Inhibition of EGFR (unknown origin) using FAM-labeled peptide as substrate preincubated for 5 to 10 mins followed by substrate/ATP addition measured after 30 to 60 mins by mobility shift assay; method in brief: as §1
Epidermal growth factor receptor, sequence (P00533 whole entry): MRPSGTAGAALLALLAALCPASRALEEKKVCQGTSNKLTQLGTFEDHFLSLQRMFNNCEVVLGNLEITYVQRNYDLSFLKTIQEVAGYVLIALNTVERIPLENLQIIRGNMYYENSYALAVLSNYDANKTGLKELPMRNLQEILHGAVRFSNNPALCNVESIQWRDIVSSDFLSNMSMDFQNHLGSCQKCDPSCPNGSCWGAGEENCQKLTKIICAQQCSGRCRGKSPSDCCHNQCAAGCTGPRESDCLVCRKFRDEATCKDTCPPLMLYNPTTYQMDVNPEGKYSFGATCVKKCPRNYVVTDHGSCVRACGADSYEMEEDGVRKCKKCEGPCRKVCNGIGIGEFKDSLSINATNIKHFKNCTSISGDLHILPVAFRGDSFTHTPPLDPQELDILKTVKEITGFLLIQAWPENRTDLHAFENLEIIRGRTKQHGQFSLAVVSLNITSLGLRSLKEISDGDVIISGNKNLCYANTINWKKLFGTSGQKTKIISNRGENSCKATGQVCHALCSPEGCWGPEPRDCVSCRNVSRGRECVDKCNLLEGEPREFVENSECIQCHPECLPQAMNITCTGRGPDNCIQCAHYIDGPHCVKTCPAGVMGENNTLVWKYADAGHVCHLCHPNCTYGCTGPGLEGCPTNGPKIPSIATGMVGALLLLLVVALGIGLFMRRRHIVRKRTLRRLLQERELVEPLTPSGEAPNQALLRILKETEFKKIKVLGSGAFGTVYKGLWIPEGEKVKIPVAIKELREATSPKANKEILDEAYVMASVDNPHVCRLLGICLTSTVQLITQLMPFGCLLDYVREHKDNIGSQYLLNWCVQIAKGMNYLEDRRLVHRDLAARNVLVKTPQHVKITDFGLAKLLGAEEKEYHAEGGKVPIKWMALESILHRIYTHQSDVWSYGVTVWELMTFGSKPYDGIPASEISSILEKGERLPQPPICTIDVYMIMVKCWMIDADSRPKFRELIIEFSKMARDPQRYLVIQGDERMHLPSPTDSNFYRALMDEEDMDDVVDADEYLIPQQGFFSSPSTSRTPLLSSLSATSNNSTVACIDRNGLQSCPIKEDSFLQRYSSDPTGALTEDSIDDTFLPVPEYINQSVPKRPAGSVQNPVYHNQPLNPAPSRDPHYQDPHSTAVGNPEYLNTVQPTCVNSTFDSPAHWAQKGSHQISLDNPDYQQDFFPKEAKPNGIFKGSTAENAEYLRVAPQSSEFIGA

[10] = tested on: SNU-5; test: Antitumor activity against human SNU5 cells xenografted in BALB/c athymic nude mouse assessed as tumor regression at 1 mg/kg, po administered once daily for 2 weeks; format: functional
Method in brief: (§3)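 Nude BALB/c mice, 5-6 weeks old, under SPF conditions, were implanted s.c. in the right flank with 6×10^6 SNU-5 cells. Groups were sorted at 100-200 mm³, n=6, with vehicle controls. Oral dosing once daily for 2 weeks. Percent tumor regression = 100% × (treated day 0 − treated final)/treated day 0. Mean±SEM, Student's t-test.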

[11] = target: Platelet-derived growth factor receptor beta (Homo sapiens, UniProt P09619); test: Inhibition of PDGFRbeta (unknown origin) using FAM-labeled peptide as substrate preincubated for 5 to 10 mins followed by substrate/ATP addition measured after 30 to 60 mins by mobility shift assay; method in brief: as §1
Platelet-derived growth factor receptor beta, sequence (P09619 whole entry): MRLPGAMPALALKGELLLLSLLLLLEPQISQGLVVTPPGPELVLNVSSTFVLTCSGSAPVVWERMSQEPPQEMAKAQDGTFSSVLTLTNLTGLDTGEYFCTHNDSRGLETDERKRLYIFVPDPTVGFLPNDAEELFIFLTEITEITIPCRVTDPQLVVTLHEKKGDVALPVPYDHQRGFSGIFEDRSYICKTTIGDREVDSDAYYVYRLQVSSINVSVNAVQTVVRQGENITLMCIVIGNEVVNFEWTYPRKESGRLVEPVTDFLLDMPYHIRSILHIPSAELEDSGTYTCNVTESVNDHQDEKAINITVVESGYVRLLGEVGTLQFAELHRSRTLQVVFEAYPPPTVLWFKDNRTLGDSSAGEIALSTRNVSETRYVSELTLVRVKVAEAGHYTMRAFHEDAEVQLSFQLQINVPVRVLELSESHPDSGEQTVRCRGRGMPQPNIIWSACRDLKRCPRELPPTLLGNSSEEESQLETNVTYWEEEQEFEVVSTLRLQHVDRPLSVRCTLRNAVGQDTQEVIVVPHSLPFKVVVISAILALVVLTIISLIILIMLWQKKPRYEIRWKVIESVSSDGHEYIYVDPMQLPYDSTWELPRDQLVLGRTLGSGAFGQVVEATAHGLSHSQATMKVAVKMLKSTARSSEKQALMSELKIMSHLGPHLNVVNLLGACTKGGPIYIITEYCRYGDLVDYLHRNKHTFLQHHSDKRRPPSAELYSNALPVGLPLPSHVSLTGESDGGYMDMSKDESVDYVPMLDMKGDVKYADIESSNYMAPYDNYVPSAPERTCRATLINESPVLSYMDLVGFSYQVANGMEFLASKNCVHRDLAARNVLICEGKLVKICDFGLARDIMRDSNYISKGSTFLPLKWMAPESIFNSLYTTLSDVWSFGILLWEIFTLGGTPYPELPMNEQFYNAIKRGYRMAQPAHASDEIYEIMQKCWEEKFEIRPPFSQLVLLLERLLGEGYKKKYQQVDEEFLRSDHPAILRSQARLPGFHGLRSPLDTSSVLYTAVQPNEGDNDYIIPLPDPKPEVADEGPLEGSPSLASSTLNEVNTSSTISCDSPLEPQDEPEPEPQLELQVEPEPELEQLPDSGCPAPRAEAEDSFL

[12] = tested on: Mus musculus; test: Toxicity in BALB/c athymic nude mouse xenografted with human NCI-H1993 cells assessed as body weight loss at 0.1 to 10 mg/kg, po administered once daily for 3 weeks; format: organism-based; conditions: in vivo, 504 h
Method in brief: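 Female/male BALB/c nude mice (5-6 weeks, SPF). NCI-H1993 cells (7×10^6 in 140 µL) or SNU-5 cells (6×10^6 in 200 µL) injected s.c. into the right flank. Dosing started at mean tumour volume 150-250 mm³ (NCI-H1993) or 100-200 mm³ (SNU-5). Randomized, n = 7 (NCI-H1993) or 6 (SNU-5) per group. Oral dosing once daily; vehicle controls. Body weight and signs of toxicity monitored during treatment.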

[13] = tested on: SNU-5; test: Antitumor activity against human SNU5 cells xenografted in BALB/c athymic nude mouse assessed as percent tumor regression at 0.3 mg/kg, po administered once daily for 2 weeks; format: functional; method in brief: as §3

IC50 [1]: 1.07 µM
inhibition at 20 min, 10 µM [2]: < 50%
IC50 [3]: > 30 µM
IC50 [4]: > 30 µM
IC50 [6]: > 30 µM
Vd [7]: 2.1 L/kg
IC50 [9]: > 30 µM
IC50 [11]: > 30 µM
Structure (SMILES): CC(c1cc2cc(-c3cnn(C)c3)cnc2cc1F)n1nnc2ncc(-c3cnn(CCO)c3)nc21 (stereo in doubt; 14)
inhibition in vivo at 1 mg/kg [5]: 78.7%
inhibition in vivo at 0.1 mg/kg [8]: 55.5%
Activity [10]: 79.2%
Activity [12]: Non-Toxic
Activity [13]: 34%
